The results in this text go back to ChEMBL document CHEMBL1122726, “Analogues of platelet activating factor (PAF). 1. Some modifications of the alkoxy chain” (J Med Chem, 1984).

SMILES strings stand for the structures.

Assay [1] can be described thus: Ratio = (MABP / platelet EC50 ) x 10 E -8. Format: functional. The method in brief:
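Intravenous dose lowering MABP by 50 mmHg in spontaneously hypertensive rats, divided by the EC50 for aggregation of rabbit platelet-rich plasma, then multiplied by 10^-8.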

The species entered for assay [2] is Oryctolagus cuniculus. Put plainly: Tested for the molar concentration required to cause 50% of maximum aggregation.
The species named for assay [3] is Oryctolagus cuniculus. The experiment in a line: Tested for maximum aggregation units at specified molar concentration. The class given is functional. The method in brief:
(§1)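 Platelet-rich plasma from citrated cardiac-puncture blood of unanesthetized male New Zealand white rabbits, low-speed spin. Count adjusted with platelet-poor plasma, within 350000-600000/µL. 450 µL PRP plus 50 µL compound stock solution. EC50 taken as the concentration giving 50% of that compound's own maximum aggregation, from the mean dose-response curve of experiments with two to six replicates per dose. Maximum aggregation given in aggregation units at the stated molar concentration.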

The test system of assay [4] is Rattus norvegicus. Put plainly: Tested for the dose needed to decrease mean arterial blood pressure (MABP) 50 mmHg in male rats, iv. Format: functional. The essentials:
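Spontaneously hypertensive rats, arterial and venous catheters tunneled subcutaneously and exteriorized at the neck, studied at least 16 h after surgery while held in restraining cages. Compound dissolved in saline or 10-25% ethanol in saline, given as a rapid iv bolus at 1 mL/kg followed by a flush. Pressure read at 1-min intervals for 15 min after dosing. Maximum MABP change per rat, averaged per dose. Least-squares regression, solved for a −50 mmHg response.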

The species entered for assay [5] is Oryctolagus cuniculus. The experiment in a line: Tested for maximum aggregation units at specified molar concentration; g= No response. The class given is functional. The method in brief:
as §1

For assay [6], the species on record is Rattus norvegicus. The experiment in a line: Tested for the molar concentration required to cause 50% of maximum aggregation. Format: functional, organism-based. The method in brief:
as §1

As a reminder, the EC50 is the midpoint of the concentration-response curve. A lower EC50 goes with an effect from little substance. In the case of `CCCCCCCCCCCCCCc1ccc(OCC(COP(=O)([O-])OCC[N+](C)(C)C)OC(C)=O)cc1` (configuration not stated), in assay [1], the Ratio is on record as 2.37. In assay [2], the midpoint of the response, the EC50, lay at 53 nM. In assay [3], the Max platelet response is on record as 80. In assay [4], the Dose stood at 12.56 µg/kg.
Take `CCCCCCCCCCCCCCc1cccc(OCC(COP(=O)([O-])OCC[N+](C)(C)C)OC(C)=O)c1` (configuration not stated): the Ratio in assay [1] is given as 0.1. Besides, the EC50 in assay [2] is 44 nM. The Max platelet response in assay [3] is on record as 70. Moreover, in assay [4], the Dose stood at 0.43 µg/kg.
Compound `CCCCCCCCCCCCCCCCc1ccccc1OCC(COP(=O)([O-])OCC[N+](C)(C)C)OC(C)=O` (configuration not stated) gave an EC50 in assay [2] of over 10000 nM. Besides, the Max platelet response entry in assay [5] is “No response”.
In assay [6], `CCCCCCCCCCCCCCCCCC(COP(=O)([O-])OCC[N+](C)(C)C)OC(C)=O` (configuration not stated) returned an EC50 of 3100 nM. Besides, the Ratio in assay [1] is reported as 1.15. In assay [3], this compound displayed a Max platelet response of 31. Further, the Dose in assay [4] was determined as 357.3 µg/kg.
Regarding `CCCCCCCCCCCCCCCCOCC(COP(=O)([O-])OCC[N+](C)(C)C)OC(C)=O` (configuration not stated) [PLATELET ACTIVATING FACTOR], the Ratio in assay [1] is 0.56. This compound also showed an EC50 in assay [2] of 22.2 nM. This compound also registered a Max platelet response in assay [3] of 71. In assay [4], this compound showed a Dose of 1.25 µg/kg.
Taken in the same sequence, the figures for `CCCCCCCCCCCCCCCCCCOCC(COP(=O)([O-])OCC[N+](C)(C)C)OC(C)=O` (configuration not stated) were 1.98, 16 nM, 79 and 3.17 µg/kg.
